Source: ChEMBL document CHEMBL1152702, “Synthesis and biological evaluation of some new 1,4-dihydropyridines containing different ester substitute and diethyl carbamoyl group as anti-tubercular agents” (Bioorg Med Chem, 2009)
In brackets after ≈: the same amount, converted by molar mass.

Legend:
[1] = tested on: Mycobacterium tuberculosis; test: Antimycobacterial activity against Mycobacterium tuberculosis H37Rv ATCC 27294 after 21 days by agar proportion method; format: functional; details: 504 h
Summary of the method: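 Agar proportion method on Middlebrook 7H10 with glycerol and OADC, compounds added from DMSO solutions at […]. H37Rv was grown in 7H9 broth at 37 °C for 4–7 days and adjusted to McFarland no. 1. The 10^-2 and 10^-4 dilutions were the inocula. MIC was read after 21 days at 37 °C under 5–7% CO₂.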

[2] = Antagonist activity at calcium channel in guinea pig ileum assessed as inhibition of KCl-induced contraction of ileal longitudinal smooth muscle pretreated 15 mins before KCl challenge; format: functional, tissue-based; details: Cavia porcellus

| SMILES | MIC [1] [µM] | IC50 [2] [µM] |
| --- | --- | --- |
| CCCOC(=O)C1=C(C)NC(C)=C(C(=O)N(CC)CC)C1c1ncc([N+](=O)[O-])n1C (stereo not drawn) | 2 (≈ 0.839 µg/mL) | 12 |
| CCN(CC)C(=O)C1=C(C)NC(C)=C(C(=O)OC)C1c1ncc([N+](=O)[O-])n1C (stereo not drawn) | > 500 | 32.2 |
| CO[C@H]1/C=C/O[C@@]2(C)Oc3c(C)c(O)c4c(O)c(c(/C=N/N5CCN(C)CC5)c(O)c4c3C2=O)NC(=O)/C(C)=C\C=C\[C@H](C)[C@H](O)[C@@H](C)[C@@H](O)[C@@H](C)[C@H](OC(C)=O)[C@@H]1C [RIFAMPIN] | 1 (≈ 0.823 µg/mL) |  |
| CCN(CC)C(=O)C1=C(C)NC(C)=C(C(=O)OCCCCCc2ccccc2)C1c1ncc([N+](=O)[O-])n1C (stereo not drawn) | 2 (≈ 1.05 µg/mL) | 24 |
| CCN(CC)C(=O)C1=C(C)NC(C)=C(C(=O)OCCCc2ccccc2)C1c1ncc([N+](=O)[O-])n1C (stereo not drawn) | 1 (≈ 0.496 µg/mL) | 2.7 |
| CCOC(=O)C1=C(C)NC(C)=C(C(=O)N(CC)CC)C1c1ncc([N+](=O)[O-])n1C (stereo not drawn) | 250 (≈ 101 µg/mL) | 29.7 |
| CCN(CC)C(=O)C1=C(C)NC(C)=C(C(=O)OC(C)C)C1c1ncc([N+](=O)[O-])n1C (stereo not drawn) | > 500 | 18.8 |
| CCN(CC)C(=O)C1=C(C)NC(C)=C(C(=O)OCCCCc2ccccc2)C1c1ncc([N+](=O)[O-])n1C (stereo not drawn) | 2 (≈ 1.02 µg/mL) | 3.5 |
| CCN(CC)C(=O)C1=C(C)NC(C)=C(C(=O)OCc2ccccc2)C1c1ncc([N+](=O)[O-])n1C (stereo not drawn) | 1 (≈ 0.468 µg/mL) | 4.2 |
| CCN(CC)C(=O)C1=C(C)NC(C)=C(C(=O)OCCc2ccccc2)C1c1ncc([N+](=O)[O-])n1C (stereo not drawn) | 1 (≈ 0.482 µg/mL) | 2.4 |
| COC(=O)C1=C(C)NC(C)=C(C(=O)OC)C1c1ccccc1[N+](=O)[O-] [NIFEDIPINE] |  | 0.00107 |
| CCCCOC(=O)C1=C(C)NC(C)=C(C(=O)N(CC)CC)C1c1ncc([N+](=O)[O-])n1C (stereo not drawn) | 1 (≈ 0.434 µg/mL) | 8.57 |
| NNC(=O)c1ccncc1 [ISONIAZID] | 1 (≈ 0.137 µg/mL) |  |
